# From publication PMC11861226 (Journal of Cancer Research and Clinical Oncology, 2025)
# Legend:
# [1] = ref Lamba et al. [2021]; Kondo et al. [2022]; Järvinen et al. [2023]; cited from earlier work
# [2] = ^68Ga-DOTA-PSMA micro-PET/CT imaging of 22Rv1 xenograft mice; type: in vivo, mouse; details: mouse, tumor / non-tumor (muscle), iv, 3.7 MBq, total radioactivity
# How it was run: (§1)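 Tracer was labelled with ⁶⁸Ga (generator eluted with 0.1 mol/l HCl) in sodium acetate buffer, pH 3–4, at 95 °C for 15 min. Male six-week-old nude mice bearing 22Rv1 xenografts received 3.7 MBq via the tail vein. Animal PET/CT imaging followed at multiple time points after injection to track tracer accumulation in tumour and surrounding organs.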
# [3] = test system: 22Rv1 Xenograft Mice; assay: as above; type: in vivo, mouse; details: PET/CT imaging, 22Rv1 tumor
# How it was run: as §1
# [4] = ^68Ga-DOTA-PSMA organ biodistribution by γ-counter, PC-3 xenograft mice; type: in vivo; details: mouse, tumor, iv, 3.7 MBq, total radioactivity
# How it was run: (§2)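 Male six-week-old SPF nude mice: normal (n = 15), 22Rv1 xenograft (n = 12) or PC-3 xenograft (n = 12), with three animals per time point. Each received 3.7 MBq i.v. via the tail vein. Tracer was labelled with ⁶⁸Ga (generator eluted with 0.1 mol/l HCl) in sodium acetate, pH 3–4, at 95 °C for 15 min. Mice were killed by cervical dislocation; organs were excised, weighed and γ-counted for %ID/g. Mean ± SD.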
# [5] = ^68Ga-DOTA-PSMA organ biodistribution by γ-counter, 22Rv1 xenograft mice; type: in vivo; details: mouse, tumor, iv, 3.7 MBq, total radioactivity
# How it was run: as §2
# [6] = test system: glioblastoma cancer cell nuclei; details: glioblastoma patients; ref Ho et al. [2022]; cited from earlier work
compound,measurement,setting,value
"N[C@@H](Cc1ccc(B(O)O)cc1)C(=O)O [BPA, Boronophenylalanine]",water solubility,[1],poor water solubility
"O=C(O)CC[C@H](NC(=O)N[C@@H](CCCCNC(=O)[C@H](Cc1ccc2ccccc2c1)NC(=O)CCCCCNC(=O)CN1CCN(CC(=O)O)CCN(CC(=O)O)CCN(CC(=O)O)CC1)C(=O)O)C(=O)O [^68Ga-DOTA-PSMA, metal not drawn]",tissue to tissue ratio at 2 h,[2],6.95 ± 0.6
same,time of peak radiotracer uptake post-injection,[3],2 h
same,tissue uptake at 2 h,[4],6.23 ± 0.79 %ID/g
same,tissue uptake at 2 h,[5],27.1 ± 2.55 %ID/g
O=C([O-])CN(CCN(CC(=O)[O-])CC(=O)O)CCN(CC(=O)[O-])CC(=O)O.[Gd+3] [^157Gd-DTPA],cancer cell nuclei found to contain the agent,[6],6.1%
Sodium mercaptoundecahydro-closo-dodecaborate [BSH],water solubility,[1],more water-soluble
